ChEMBL document CHEMBL4390663, “Cationic biaryl 1,2,3-triazolyl peptidomimetic amphiphiles: synthesis, antibacterial evaluation and preliminary mechanism of action studies” (Eur J Med Chem, 2019)

How the values were obtained:
Acinetobacter baumannii = test: Antimicrobial activity against Acinetobacter baumannii ATCC 19606 incubated for 18 hrs by CLSI method; format: functional; conditions: ATCC 19606 = CIP 70.34 = JCM 6841, 18 h
Summary of the method: (§1)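 Screen run by CO-ADD: mid-log cultures in cation-adjusted MHB, 5 × 10^5 CFU/mL, compounds at up to 32 μg/mL in 1:2 serial dilutions (8 steps), final DMSO ≤0.5%, duplicate. 37 °C for 18 h without shaking; OD600 read against media-only and untreated-bacteria references. MIC = lowest concentration giving ≥80% inhibition; colistin standard.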

[1] = Haemolytic activity in sheep erythrocytes at 5 ug/ml incubated for 2 hrs under shaking condition relative to control; format: ADME, cell-based, Ovis aries, Erythrocyte; conditions: read-out: Activity
Summary of the method: (§2)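 Compounds in PBS mixed with washed sheep erythrocytes (2% final) at 5 or 50 μg/mL, rocked 2 h at 37 °C, centrifuged; supernatant absorbance at 540 nm. PBS-only value subtracted, then expressed relative to water lysis (100%). Triplicate, means reported.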

Enterococcus faecalis = test: Antibacterial activity against Enterococcus faecalis ATCC 29212 incubated for 24 hrs by CLSI method; format: functional; conditions: ATCC 29212, 24 h
[2] = Haemolytic activity in sheep erythrocytes at 50 ug/ml incubated for 2 hrs under shaking condition relative to control; format: ADME, cell-based, Ovis aries, Erythrocyte; conditions: read-out: Activity; summary of the method: as §2
Staphylococcus aureus [3] = test: Antibacterial activity against methicillin-resistant Staphylococcus aureus NCTC 10442 incubated for 24 hrs by CLSI method; format: functional; conditions: NCTC 10442, 24 h
Summary of the method: (§3)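 Broth microdilution per CLSI aerobic guidance in Mueller Hinton broth, ambient air, 35 °C for 24 h. DMSO stocks were diluted in water, then serially diluted with double-strength broth inoculum added, for final 0.25–128 μg/mL. […] MIC was read visually as the lowest concentration inhibiting growth; the modal value of triplicates was recorded.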

Pseudomonas aeruginosa = test: Antimicrobial activity against Pseudomonas aeruginosa ATCC 27853 incubated for 18 hrs by CLSI method; format: functional; conditions: ATCC 27853, 18 h; summary of the method: as §1
Escherichia coli = test: Antibacterial activity against Escherichia coli ATCC 25922 incubated for 18 hrs by CLSI method; format: functional; conditions: ATCC 25922, 18 h; summary of the method: as §1
[4] = Cytotoxicity against human HEK293 cells assessed as reduction in cell growth incubated for 20 hrs by resazurin dye-based fluorometric assay
Summary of the method: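 HEK293 cells, 5000 per well in DMEM + 10% FBS, exposed to compounds (top 32 μg/mL, 1:2 serial dilution ×8, ≤0.5% DMSO, duplicate) for 20 h at 37 °C, 5% CO2. Resazurin added (2.3 μg/mL final), 3 h further; fluorescence ex 560/em 590 nm. CC50 from sigmoidal dose-response fit against log concentration; tamoxifen standard.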

Clostridioides difficile [5] = test: Antibacterial activity against Clostridium difficile ATCC 700057 incubated for 48 hrs by CLSI method; format: functional; conditions: ATCC 700057, 48 h
Summary of the method: (§4)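 Broth microdilution per CLSI anaerobe method in pre-reduced (2-4 h) Brucella broth with haemin and vitamin K, 35 °C anaerobically for 48 h. Compounds from 5 mg/mL DMSO stocks, twofold dilutions in water mixed with double-strength broth; final 0.25–128 μg/mL. […] Triplicate; modal MIC read visually as lowest concentration inhibiting growth.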

Streptococcus pneumoniae = test: Antibacterial activity against Streptococcus pneumoniae ATCC 49619 incubated for 24 hrs by CLSI method; format: functional; conditions: ATCC 49619, 24 h
Summary of the method: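 CLSI broth microdilution in MHB with 2.5% lysed horse blood, 5% CO2, 35 °C, 24 h. Compounds from 5 mg/mL DMSO stocks diluted in water plus double-strength broth; final 0.25–128 μg/mL. […] Triplicate; modal MIC read visually as lowest growth-inhibiting concentration.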

Clostridioides difficile [6] = test: Antibacterial activity against Clostridium difficile NSW132 RT027 incubated for 48 hrs by CLSI method; format: functional; conditions: NSW132 RT027, 48 h; summary of the method: as §4
Klebsiella pneumoniae = test: Antibacterial activity against Klebsiella pneumoniae 700603 incubated for 18 hrs by CLSI method; format: functional; conditions: Klebsiella pneumoniae, 700603, 18 h; summary of the method: as §1
Staphylococcus aureus [7] = test: Antimicrobial activity against Staphylococcus aureus ATCC 29213 incubated for 24 hrs by CLSI method; format: functional; conditions: ATCC 29213, 24 h; summary of the method: as §3
Staphylococcus aureus [8] = test: Antimicrobial activity against Staphylococcus aureus ATCC 43300 incubated for 18 hrs by CLSI method; format: functional; conditions: ATCC 43300, 18 h

| SMILES | MIC (Acinetobacter baumannii) | hemolysis at 2 h, 5 ug/ml [1] | MIC (Enterococcus faecalis) | hemolysis at 2 h, 50 ug/ml [2] | MIC (Staphylococcus aureus [3]) | MIC (Pseudomonas aeruginosa) | MIC (Escherichia coli) | CC50 at 20 h [4] | MIC (Clostridioides difficile [5]) | MIC (Streptococcus pneumoniae) | MIC (Clostridioides difficile [6]) | MIC (Klebsiella pneumoniae) | MIC (Staphylococcus aureus [7]) | MIC (Staphylococcus aureus [8]) |
| --- | --- | --- | --- | --- | --- | --- | --- | --- | --- | --- | --- | --- | --- | --- |
| CC(C)CCOc1ccc2ccccc2c1-c1c(OCc2cn(C[C@@H](CCCCN)NC(=O)[C@@H](CCCNC(=N)N)n3cc(CC4CCCCC4)nn3)nn2)ccc2ccccc12.Cl.Cl | 16 µg/mL | 1.6% | 4 µg/mL | 88.8% | 4 µg/mL | 32 µg/mL | 32 µg/mL | > 32 µg/mL | 8 µg/mL | 4 µg/mL | 16 µg/mL | > 32 µg/mL | 4 µg/mL | 2 µg/mL |
| CC(C)CCOc1ccccc1-c1ccccc1OCc1cn(C[C@@H](CCCCN)NC(=O)[C@@H](CCCNC(=N)N)NC(=O)Cc2ccccc2)nn1.Cl.Cl | 32 µg/mL | 0.6% | 8 µg/mL | 17.5% | 8 µg/mL | 32 µg/mL | 16 µg/mL | 32 µg/mL | 16 µg/mL | 8 µg/mL | 16 µg/mL | 32 µg/mL | 8 µg/mL | 4 µg/mL |
| CC(C)CCOc1ccccc1-c1ccccc1OCc1cn(C[C@@H](CCCCN)NC(=O)[C@@H](CCCNC(=N)N)NC(=O)OCC2c3ccccc3-c3ccccc32)nn1.Cl.Cl | > 32 µg/mL |  | 4 µg/mL |  | 4 µg/mL | > 32 µg/mL | > 32 µg/mL | > 32 µg/mL | 32 µg/mL | 4 µg/mL | 32 µg/mL | > 32 µg/mL | 4 µg/mL | 4 µg/mL |
| CC(C)CCOc1ccccc1-c1ccccc1OCc1cn(C[C@@H](CCCCN)NC(=O)OCc2ccccc2)nn1.Cl | 32 µg/mL |  | 16 µg/mL |  | 16 µg/mL | 32 µg/mL | 32 µg/mL | 4.7 µg/mL | 8 µg/mL | 32 µg/mL | 32 µg/mL | > 32 µg/mL | 16 µg/mL | 16 µg/mL |
| CC(C)CCOc1ccccc1-c1ccccc1OCc1cn(C[C@@H](CCCNC(=N)N)NC(=O)[C@@H](CCCCN)n2cc(C3CCCCC3)nn2)nn1.Cl.Cl | 8 µg/mL |  | 8 µg/mL |  | 4 µg/mL | 8 µg/mL | 8 µg/mL | 15.3 µg/mL | 32 µg/mL | 4 µg/mL | 32 µg/mL | 32 µg/mL | 4 µg/mL | 4 µg/mL |
| CC(C)CCOc1ccc2ccccc2c1-c1c(OCc2cn(C[C@@H](CCCCN)NC(=O)[C@@H](CCCNC(=N)N)NC(=O)Cc3ccccc3)nn2)ccc2ccccc12.Cl.Cl | 32 µg/mL |  | 4 µg/mL |  | 4 µg/mL | 16 µg/mL | 8 µg/mL | 12.1 µg/mL | 8 µg/mL | 4 µg/mL | 16 µg/mL | 32 µg/mL | 2 µg/mL | 2 µg/mL |
| CC(C)CCOc1ccc2ccccc2c1-c1c(OCc2cn(C[C@@H](CCCCN)NC(=O)[C@@H](CCCNC(=N)N)n3cc(CCc4ccccc4)nn3)nn2)ccc2ccccc12.Cl.Cl | 32 µg/mL |  | 4 µg/mL |  | 4 µg/mL | 32 µg/mL | > 32 µg/mL | > 32 µg/mL | 16 µg/mL | 4 µg/mL | 16 µg/mL | > 32 µg/mL | 4 µg/mL | 4 µg/mL |
| CC(C)CCOc1ccc2ccccc2c1-c1c(OCc2cn(C[C@@H](CCCNC(=N)N)NC(=O)CCc3ccccc3)nn2)ccc2ccccc12.Cl | > 32 µg/mL |  | 8 µg/mL |  | 4 µg/mL | > 32 µg/mL | > 32 µg/mL | 15.9 µg/mL | 16 µg/mL | 8 µg/mL | 16 µg/mL | > 32 µg/mL | 4 µg/mL | 4 µg/mL |
| CC(C)CCOc1ccccc1-c1ccccc1OCc1cn(C[C@@H](CCCCN)NC(=O)Cc2ccccc2)nn1.Cl | 32 µg/mL |  | 8 µg/mL |  | 8 µg/mL | 32 µg/mL | > 32 µg/mL | 14.2 µg/mL | 32 µg/mL | 8 µg/mL | 32 µg/mL | > 32 µg/mL | 8 µg/mL | 16 µg/mL |
